Data as given in ChEMBL document CHEMBL4196202, “Discovery and Structure-Based Optimization of Benzimidazole-Derived Activators of SOS1-Mediated Nucleotide Exchange on RAS” (J Med Chem, 2018).
Converted amounts (≈) assume the structure as drawn. The source made the active and inactive calls. The calls are words filed in the database; no cut-off is given here.

Columns and labels:
[1] = target: T1, Son of sevenless homolog 1 (Homo sapiens, UniProt Q07889); assay: Binding affinity to human recombinant N-terminal His6-tagged SOS1 (564 to 1049 residues) expressed in BL21-RIL Escherichia coli by fluorescent probe S1 based fluorescence polarization anisotrophy saturation binding assay
T1 sequence (Q07889 whole entry): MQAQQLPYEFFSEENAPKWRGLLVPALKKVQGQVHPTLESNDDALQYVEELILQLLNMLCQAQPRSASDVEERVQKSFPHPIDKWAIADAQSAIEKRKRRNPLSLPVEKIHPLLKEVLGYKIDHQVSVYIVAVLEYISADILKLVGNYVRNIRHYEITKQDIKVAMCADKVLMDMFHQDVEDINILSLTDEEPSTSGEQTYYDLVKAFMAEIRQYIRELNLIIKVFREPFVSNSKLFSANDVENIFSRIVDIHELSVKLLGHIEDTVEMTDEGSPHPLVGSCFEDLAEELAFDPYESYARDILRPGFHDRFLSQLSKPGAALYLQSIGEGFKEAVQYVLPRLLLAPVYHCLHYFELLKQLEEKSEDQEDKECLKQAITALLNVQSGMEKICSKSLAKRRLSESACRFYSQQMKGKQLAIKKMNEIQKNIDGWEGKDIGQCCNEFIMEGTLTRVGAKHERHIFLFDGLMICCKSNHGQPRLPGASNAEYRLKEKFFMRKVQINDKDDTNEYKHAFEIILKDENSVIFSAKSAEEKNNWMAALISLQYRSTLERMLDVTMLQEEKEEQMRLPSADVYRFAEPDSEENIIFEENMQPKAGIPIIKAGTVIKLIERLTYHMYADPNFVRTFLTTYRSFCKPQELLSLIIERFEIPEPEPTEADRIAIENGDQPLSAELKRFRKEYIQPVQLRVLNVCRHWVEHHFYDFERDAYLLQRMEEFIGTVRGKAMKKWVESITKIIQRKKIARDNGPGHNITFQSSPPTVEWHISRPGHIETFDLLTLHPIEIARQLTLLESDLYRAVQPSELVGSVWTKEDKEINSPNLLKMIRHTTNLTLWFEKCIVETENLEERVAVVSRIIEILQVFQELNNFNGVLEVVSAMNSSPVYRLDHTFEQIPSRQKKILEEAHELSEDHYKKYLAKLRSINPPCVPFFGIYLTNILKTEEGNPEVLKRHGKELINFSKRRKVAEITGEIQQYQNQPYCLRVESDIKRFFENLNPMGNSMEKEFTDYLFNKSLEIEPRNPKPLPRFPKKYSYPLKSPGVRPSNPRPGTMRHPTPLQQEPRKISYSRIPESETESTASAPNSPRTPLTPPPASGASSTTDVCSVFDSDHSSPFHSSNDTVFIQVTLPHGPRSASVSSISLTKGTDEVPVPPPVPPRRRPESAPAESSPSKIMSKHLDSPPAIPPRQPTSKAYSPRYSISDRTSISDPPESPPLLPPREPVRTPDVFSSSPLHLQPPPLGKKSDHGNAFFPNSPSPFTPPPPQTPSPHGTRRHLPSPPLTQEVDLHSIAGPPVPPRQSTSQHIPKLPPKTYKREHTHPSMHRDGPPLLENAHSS
Method in brief: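 SOS1cat (aa 564–1049) was titrated in a 12-point, 2-fold series from 10 μM top against 50 nM fluorescein-labeled probe. Buffer was 20 mM Tris-HCl pH 7.5, 50 mM NaCl, 1 mM magnesium chloride, with 20 min at room temperature in the dark. Anisotropy was read and Kd reported as mean ± SD of at least three independent experiments.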

[2] = target: T1, Son of sevenless homolog 1; assay: Activation of SOS1 in human HeLa cells expressing wild type KRAS assessed as induction of ERK1/2 T202/Y204 phosphorylation incubated for 30 mins by In-cell Western assay; type: cell-based
[3] = target: Son of sevenless homolog 1 (Homo sapiens, UniProt Q07889); assay: Activation of SOS1 in human NCI-H727 cells expressing KRAS G12V mutant assessed as induction of ERK1/2 T202/Y204 phosphorylation incubated for 30 mins by In-cell Western assay; type: cell-based
[4] = target: T2, Son of sevenless homolog 1 (Homo sapiens) (UniProt Q07889); assay: Biphasic activity at of SOS1 in human HeLa cells expressing wild type KRAS assessed as induction of ERK1/2 T202/Y204 phosphorylation at 1.5 to 100 uM (lower range) incubated for 30 mins by In-cell Western assay; type: cell-based
T2 sequence (whole entry): T1 sequence (Q07889 whole entry)

[5] = target: T2, Son of sevenless homolog 1 (Homo sapiens); assay: Biphasic activity at of SOS1 in human HeLa cells expressing wild type KRAS assessed as reduction in ERK1/2 T202/Y204 phosphorylation at 1.5 to 100 uM (higher range) incubated for 30 mins by In-cell Western assay; type: cell-based
[6] = target: T2, Son of sevenless homolog 1 (Homo sapiens); assay: Activation of SOS1 in human NCI-H727 cells expressing KRAS G12V mutant assessed as induction of ERK1/2 T202/Y204 phosphorylation at 1.5 to 100 uM (lower range) incubated for 30 mins by In-cell Western assay; type: cell-based
[7] = target: T2, Son of sevenless homolog 1 (Homo sapiens); assay: Activation of SOS1 in human NCI-H727 cells expressing KRAS G12V mutant assessed as induction of ERK1/2 T202/Y204 phosphorylation at 1.5 to 100 uM (higher range) incubated for 30 mins by In-cell Western assay; type: cell-based
[8] = target: T1, Son of sevenless homolog 1; assay: Binding affinity to human recombinant N-terminal His6-tagged SOS1 (564 to 1049 residues) expressed in BL21-RIL Escherichia coli by fluorescent probe S3 based fluorescence polarization anisotrophy saturation binding assay
Method in brief: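 SOS1cat (aa 564–1049) was titrated in a 16-point, 3-fold series from 10 μM top against 50 nM fluorescein probe S3. Buffer was 20 mM Tris-HCl pH 7.5, 50 mM NaCl, 1 mM magnesium chloride. Fluorescence anisotropy was read and Kd reported as mean ± SD of at least three independent experiments.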

[9] = Aqueous solubility in pH 6.8 buffer at 1 mg/mL by HPLC/DAD-UV assay; type: physicochemical
Method in brief: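 Solid compound was dispensed at 1 mg/mL into McIlvaine buffer pH 6.8, with a reference dissolved in acetonitrile/water 1:1 (v/v). Dissolved concentration was quantified by HPLC-DAD-UV. Single experiment.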

[10] = target: T2, Son of sevenless homolog 1 (Homo sapiens); assay: Activation of SOS1 in human HeLa cells expressing wild type KRAS assessed as increase in RAS-GTP levels at 10 to 30 uM incubated for 10 mins by active RAS pull-down assay; type: cell-based
Method in brief: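 HeLa cells, STR-authenticated and mycoplasma-negative, were passaged at least twice after thaw (25 passages maximum). They were seeded to reach 70% confluency after 24 h, then treated. Active RAS-GTP was captured by RAF1-RBD pull-down and detected by SDS-PAGE and western blot with a pan-RAS antibody and a fluorescent secondary, read on an Odyssey imager. Total RAS and α-tubulin in the input served as loading controls.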

[11] = target: T2, Son of sevenless homolog 1 (Homo sapiens); assay: Activation of SOS1 in human HeLa cells expressing wild type KRAS assessed as increase in RAS-GTP levels at 0.3 uM incubated for 10 mins by active RAS pull-down assay; type: cell-based
[12] = target: T2, Son of sevenless homolog 1 (Homo sapiens); assay: Activation of SOS1 in human HeLa cells expressing wild type KRAS assessed as induction of ERK1/2 T202/Y204 phosphorylation at 1.5 to 100 uM incubated for 30 mins by In-cell Western assay
[13] = target: T1, Son of sevenless homolog 1; assay: Binding affinity to human recombinant N-terminal His6-tagged SOS1 (564 to 1049 residues) expressed in BL21-RIL Escherichia coli by fluorescent probe S2 based fluorescence polarization anisotrophy saturation binding assay
[14] = target: T2, Son of sevenless homolog 1 (Homo sapiens); assay: Activation of SOS1 in human HeLa cells expressing wild type KRAS assessed as increase in RAS-GTP levels at 0.3 to 30 uM incubated for 10 mins by active RAS pull-down assay; type: cell-based
Method in brief: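 HeLa cells seeded to reach 70% confluency after 24 h, then treated. RAS-GTP was captured by a RAF1-RBD active RAS pull-down kit, resolved by SDS-PAGE, blotted to PVDF and probed with pan-RAS antibody. Total RAS and α-tubulin inputs served as loading controls. Detection was by fluorescent secondary antibody on an Odyssey imager.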

Structure (SMILES)	Kd [1] [µM]	EC50 [2] [µM]	EC50 [3] [µM]	Activity [4]	Activity [5]	Activity [6]	Activity [7]	Kd [8] [µM]	solubility [9] [µg/mL]	Activity [10]	Activity [11]	Activity [12]	Kd [13] [µM]	Activity [14]
Cc1cc(Cn2c(N3CCNCC3)nc3c(-c4ccccc4Cl)cc(Cl)cc32)cc(C)c1F	0.12	11	36.8	Active	Active	Active	inactive	–	–	–	–	–	–	–
Cc1cc(Cn2c(N3CC4(CNC4)C3)nc3c(N4CCN(C)CC4)cc(Cl)cc32)cc(C)c1F	–	5.9	10	Active	Active	Active	Active	0.044	> 110	Active	Active	Active	–	–
Cc1cc(Cn2c(N3CCNCC3)nc3c(N4CCN(C)CC4)cc(Cl)cc32)cc(C)c1F	–	–	–	Active	Active	–	Active	–	–	Active	–	Active	–	–
Cc1ncncc1-c1cc(Cl)cc2c1nc(N1CC3(CNC3)C1)n2Cc1ccc(F)cc1	–	33.2	42.5	Active	inactive	Active	inactive	–	–	–	–	–	0.18	Active
Cc1cc(Cn2c(N3CC4(CNC4)C3)nc3c(-c4cncnc4C)cc(Cl)cc32)cc(C)c1F	–	11.4	15.7	Active	Active	Active	Active	0.016	3 (≈ 6.29 µM)	–	–	–	–	Active
Cc1nc(N)ncc1-c1cc(Cl)cc2c1nc(N1CC3(CNC3)C1)n2Cc1ccc(F)cc1	–	14	27.5	Active	Active	Active	inactive	0.036	–	–	–	–	–	–
Cc1cc(Cn2c(N3CCNCC3)nc3ccc(Cl)cc32)cc(C)c1F	0.46	14.5	21.2	Active	Active	Active	Active	–	–	–	–	–	–	–
Cc1cc(Cn2c(N3CC4(CNC4)C3)nc3c(-c4ccccc4Cl)cc(Cl)cc32)cc(C)c1F	–	14	19.7	Active	Active	Active	Active	0.012	–	–	–	–	–	–
Cc1cc(Cn2c(N3CCNCC3)nc3c(-c4cncnc4C)cc(Cl)cc32)cc(C)c1F	–	10.2	14.5	Active	Active	Active	Active	–	–	–	–	–	0.11	Active
Cc1cc(Cn2c(N3CC4(CNC4)C3)nc3c(-c4cnc(N)nc4C)cc(Cl)cc32)cc(C)c1F	–	7.8	13.4	Active	Active	Active	Active	0.012	–	–	–	–	–	–
Cc1cc(Cn2c(N3CC4(CNC4)C3)nc3c(-c4c(C)n[nH]c4C)cc(Cl)cc32)cc(C)c1F	–	14.1	21.1	Active	Active	Active	Active	0.009	–	–	–	–	–	–
Cc1cc(Cn2c(N3CCNCC3)nc3c(-c4ccccc4)cc(Cl)cc32)cc(C)c1F	0.27	–	–	–	–	–	–	–	–	–	–	–	–	–
